The nature of this series: Toxicity liver stage against HepG2, at 10uM. The note with it: human, HepG2-A16-CD81EGFP cells; read-out: INHIBITION
Also noted: test concentration 10 uM, cell line HepG2-A16-CD81EGFP. The format is cell-based. In outline:
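Uninfected HepG2-A16-CD81EGFP cells, 3 × 10^3 per well, 1536-well, plated on prespotted compound at 10 μM final, parasite-free screening media added to match infected plates; puromycin 10 μM positive, DMSO 0.5% negative; run in parallel with 48 h PbLuc assay at 37 °C, 5% CO2; viability by CellTiter-Glo luminescence, normalized to controls.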
With `O=C(NCCNC1CCN(c2nccs2)CC1)c1cccs1`, the cytotoxicity at 10 µM amounted to 5.73%.

As to `C[C@]1(O)CN(Cc2ncccc2F)CC[C@@H]1Oc1ccccc1`, the cytotoxicity at 10 µM was -21%.

As to `CC(=O)N1CCc2c(nc(N(C)C)nc2NCCC2CCCCO2)C1` (centres undefined), the cytotoxicity at 10 µM turned out to be 5.22%.

As to `Cc1n[nH]c(C)c1NC(=O)CN1CCCC1c1c(C)nn(C)c1C` (centres undefined), the cytotoxicity at 10 µM was -19.2%.

On to `Cn1cc(CN2CCc3c(c(COCC#N)nn3C)C2)cn1`, for which the cytotoxicity at 10 µM is -2.45%.

As to `CCNC(=O)NC1CCC(Oc2ccccc2C#N)CC1` (centres undefined), the cytotoxicity at 10 µM was -9.08%.

In the case of `O=C(O)c1ccc(=O)n(CC(c2ccc(F)cc2)N2CCCCCC2)c1` (centres undefined), the cytotoxicity at 10 µM is 1.31%.

For the compound `CCN(CC(=O)NCc1nc(C2CC2)no1)Cc1ccc(Cl)cc1`, the cytotoxicity at 10 µM was -2.29%.

For the compound `CCN(C(=O)C1Cc2cc(Cl)ccc2O1)C1CC1` (centres undefined), the cytotoxicity at 10 µM is 10.1%.

As to `COc1ccc(-c2cn[nH]c2)cc1CNC1CCCC1`, the cytotoxicity at 10 µM is -45.3%.

Consider `CC(C)N(C(=O)c1ccccc1-c1nc2c([nH]1)CCNC2)C(C)C`, for which the cytotoxicity at 10 µM is -45%.

Turning to `Cn1cc(-c2nnn3c2COC(CNCc2cccnc2)C3)cn1` (centres undefined), the cytotoxicity at 10 µM turned out to be 0.824%.

Turning to `Cc1nn(C)c(C)c1C(=O)N1CCN(C(=O)CCC2CCCCC2)CC1`, the cytotoxicity at 10 µM is -5.47%.

As for `CCCNC(=O)CCNC(=O)Cc1nc(-c2ccco2)oc1C`, the cytotoxicity at 10 µM was determined as 23.7%.

`CN(C)CCn1c(=O)n(C)c(=O)c2ccccc21`: the cytotoxicity at 10 µM is -1.48%.

Take `CN1Cc2nnc(C3CCOCC3)n2C(Cc2c[nH]cn2)C1` (centres undefined): the cytotoxicity at 10 µM was -12.1%.

With `CC(OCc1ccccc1)C(=O)NC1CCN(CC(N)=O)CC1` (centres undefined), the cytotoxicity at 10 µM was -3.45%.

With `CCc1ccc(C(=O)O)cc1S(=O)(=O)N(C)c1cccc(C)c1`, the cytotoxicity at 10 µM was -8.2%.

With `c1cncc(CN2CCCC3(COCCN(c4cncnc4)C3)C2)c1` (centres undefined), the cytotoxicity at 10 µM is -73.3%.

In the case of `COCCN1CCC(CN(CC2CCCO2)C(=O)CNC(C)=O)CC1` (centres undefined), the cytotoxicity at 10 µM was determined as 1.48%.

In the case of `O=C(NCC(F)F)c1ccc(S(=O)(=O)NCCc2c[nH]cn2)cc1`, the cytotoxicity at 10 µM is -1.99%.

`CC(=O)N[C@H]1CCN2C(=O)[C@@H](Cc3c[nH]c4ccccc34)NC(=O)[C@H]12`: the cytotoxicity at 10 µM was -0.639%.

As for `CCc1cnc(C)nc1NCc1nc(COC)no1`, the cytotoxicity at 10 µM was determined as 3.24%.

On to `CCN(CC)c1nc2ccsc2c(=O)n1CCC(=O)NC1CCCC1`, for which the cytotoxicity at 10 µM was 7.19%.

Take `CC(C)c1nsc(N2CCOC3(CCCC3)C2)n1`: the cytotoxicity at 10 µM came to 0.243%.

`O=C(c1ccc(C2CCCN2)s1)N1CCN2CCC1CC2` (centres undefined): the cytotoxicity at 10 µM was -8.52%.

On to `Cc1nc(C)n(C2CCCN(C(=O)CCCNc3ncccn3)C2)n1` (centres undefined), for which the cytotoxicity at 10 µM was -4.26%.

On to `CN(Cc1nc2ccccc2o1)CC1CCCN1c1cccnn1` (centres undefined), for which the cytotoxicity at 10 µM was -9.45%.

Turning to `CC(C)c1ccc(OCC(=O)N(C)C)cc1`, the cytotoxicity at 10 µM is -2.82%.

Consider `COc1cc(CNC(=O)c2csc(Br)c2)ccn1`, for which the cytotoxicity at 10 µM was -5.76%.

Take `CCN(C(=O)CCCOC)C(c1ccc(Cl)cc1)c1ccccn1` (centres undefined): the cytotoxicity at 10 µM is -7.25%.

For the compound `Fc1ccc(-c2n[nH]cc2CNCCn2cccn2)cc1`, the cytotoxicity at 10 µM stood at 8.1%.

Consider `COCCC(=O)N[C@H]1CC[C@H](Nc2nccc(-c3ccncc3)n2)C1`, for which the cytotoxicity at 10 µM was found to be 11.5%.

As for `O=C(NCCN1CCOCC1)c1cc(-c2ccc(Cl)s2)[nH]n1`, the cytotoxicity at 10 µM was -6.58%.

As for `CCN(C)Cc1cccc(CNC(=O)CSCc2ccncc2)c1`, the cytotoxicity at 10 µM came to 4.31%.

For `CC(=O)NCC1CCN(CC2CCOc3ccccc3C2)CC1` (centres undefined), the cytotoxicity at 10 µM amounted to 10.3%.

On to `CCC(NC(=O)CCCN1CCCCC1)c1cn2cccnc2n1` (centres undefined), for which the cytotoxicity at 10 µM amounted to 8.09%.

With `c1cc(-c2ccc3c(c2)C2(CCNCC2)CC3)ccn1`, the cytotoxicity at 10 µM was 56.9%.

Turning to `O=C(Cc1ccc(F)cc1)NCCNc1cc(N2CCCC2)ncn1`, the cytotoxicity at 10 µM is -8.37%.

`Cc1nc(C)c(S(=O)(=O)NC(=O)c2cccs2)s1`: the cytotoxicity at 10 µM is -0.837%.

On to `CCc1cc(=O)n(CC(=O)N2CCCCC2)c(-c2cccc(F)c2)n1`, for which the cytotoxicity at 10 µM worked out at 11.4%.

Turning to `CCOC(C)c1nc(Cn2cc(C)cn2)cs1` (centres undefined), the cytotoxicity at 10 µM amounted to 5.52%.

For `CNCC(=O)NC1CC(C)(C)Cc2nc(C(C)(C)C)ncc21` (centres undefined), the cytotoxicity at 10 µM came out at 10.2%.

As for `O=C(CCNc1ncccn1)NCCc1ccn(-c2ccccc2)n1`, the cytotoxicity at 10 µM worked out at 0.914%.

Regarding `CC(C)c1nc(C2CCCN2Cc2nccn2CC(F)(F)F)no1` (centres undefined), the cytotoxicity at 10 µM is -18.9%.

Take `O=C(c1cncs1)N1CCc2[nH]nc(Nc3ccccc3)c2C1`: the cytotoxicity at 10 µM was 8.26%.

For the compound `Cc1cccc2c1NC(c1cnc(C3CCC3)s1)NC2=O` (centres undefined), the cytotoxicity at 10 µM came to 5.11%.

`O=C(Nc1ccccc1)N1CCC2(CC(=O)N(c3ccsc3)C2)C1` (centres undefined): the cytotoxicity at 10 µM was 2.58%.

In the case of `COCCN1CC(C(=O)N(C)Cc2csc(C)n2)CC1=O` (centres undefined), the cytotoxicity at 10 µM was 12.5%.

Turning to `CCn1nc(C)c2ncnc(NCCN3CCOCC3)c21`, the cytotoxicity at 10 µM was 8.93%.

`COCCn1ccc(=O)c(OCC(=O)Nc2cccc(Cl)c2)c1C`: the cytotoxicity at 10 µM came out at 2.16%.

Turning to `Cc1noc(CN2CC(=O)N(C)c3ccccc3C2=O)n1`, the cytotoxicity at 10 µM was -5.03%.

Consider `CNc1cccc(C2CCN(C(C)=O)CC2)n1`, for which the cytotoxicity at 10 µM was determined as 7.49%.

`CCN(C(=O)Nc1nncs1)C(C)c1cccc(OC)c1` (centres undefined): the cytotoxicity at 10 µM stood at 4.84%.

In the case of `CC(C)=CCN1CCOC(Cn2nc(C)cc2C)C1` (centres undefined), the cytotoxicity at 10 µM is -9.93%.

Consider `CCc1nc(CC(=O)NC(C#N)CC)cs1` (centres undefined), for which the cytotoxicity at 10 µM was 10.3%.

In the case of `Cc1csc(CN2CCC3(CC2)COC(COc2ccccn2)C3)n1` (centres undefined), the cytotoxicity at 10 µM is -113%.

Consider `Cn1cc(C(=O)N2CCSc3ccccc32)ccc1=O`, for which the cytotoxicity at 10 µM is -22.9%.

Turning to `COc1ccccc1-c1cc(NC(=O)COCC2CC2)[nH]n1`, the cytotoxicity at 10 µM was -116%.

Consider `O=C(CNc1cc(-n2cnnn2)ccc1F)NCc1ccccc1`, for which the cytotoxicity at 10 µM is -6.2%.

On to `CCCOCC(=O)N1CCc2c(cccc2S(=O)(=O)N2CCOCC2)C1`, for which the cytotoxicity at 10 µM was determined as 2.71%.

For the compound `Cc1cnc(N2CCCn3c(nnc3CN(C)C(C)C)C2)nc1`, the cytotoxicity at 10 µM stood at 4.42%.

For `CC(C1CCN(Cc2c(Cl)ccc(O)c2Cl)CC1)N1CCN(C)CC1` (centres undefined), the cytotoxicity at 10 µM was -12%.

Turning to `CC(C(=O)NCc1ccnc(OCC(F)(F)F)c1)n1cncn1` (centres undefined), the cytotoxicity at 10 µM is 1.13%.

For the compound `CCCOc1ccc(CNc2cncc(-n3cccn3)n2)cc1`, the cytotoxicity at 10 µM stood at 11.7%.

Regarding `O=C1OCCN1CCc1nc(-c2cc3c4c(c2)CC(=O)N4CCC3)cs1`, the cytotoxicity at 10 µM was -7.1%.

`c1cnn(CC2CCCN2Cc2noc(C3CC3)n2)c1` (centres undefined): the cytotoxicity at 10 µM amounted to 1.46%.

Regarding `CCN(CCc1nccs1)C(=O)c1ccco1`, the cytotoxicity at 10 µM was determined as 15.4%.

As for `CCn1cnnc1CNC(=O)N1CCN(CC(C)C)CC1`, the cytotoxicity at 10 µM is 9.18%.

Regarding `CC(C)CN1C(=O)CCC12CCC(NC(=O)NCc1cccnc1)CC2` (centres undefined), the cytotoxicity at 10 µM is -118%.

Consider `COc1nn(C)c2c1CCCN(C(=O)c1ccc[nH]1)C2`, for which the cytotoxicity at 10 µM is -0.966%.

Turning to `CCc1nc(C2CCCN2Cc2nnc(CC)o2)no1` (centres undefined), the cytotoxicity at 10 µM is -5.36%.

On to `Cn1cnc2cc(C(=O)N3CCC(c4ccccc4C(=O)O)C3)cnc21` (centres undefined), for which the cytotoxicity at 10 µM was -8.98%.

For the compound `CCc1nc(CC(=O)N2CCCCC2Cn2cccn2)cs1` (centres undefined), the cytotoxicity at 10 µM is -17.6%.

For the origin of these results see ChEMBL document CHEMBL4513216, “Probing the Open Global Health Chemical Diversity Library for Multistage-Active Starting Points for Next-Generation Antimalarials” (ACS Infect Dis, 2020).
